From PubChem
Compounds with a hit are over-represented: about 3.5% of the library has one in this group of screens.
MrgX1 antagonist = antagonists of human MrgX1 receptor, primary screen, HEK293 cells, Fluo-4 calcium flux; Mas-related G-protein coupled receptor member X1 (Homo sapiens), Q96LB2; BAM8-22 antagonism; hits give low values; B-score at 10 µM; 310,000 tested, 1.3% active;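 active = calcium-response B-score plate-corrected more than 3 library SD below zero, starting fluorescence within 5 deviations, no agonist response on first addition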;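 also: peak minus trough fluorescence over baseline after final BAM8-22 challenge near maximal dose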
Target sequence (Q96LB2 whole entry, looked up): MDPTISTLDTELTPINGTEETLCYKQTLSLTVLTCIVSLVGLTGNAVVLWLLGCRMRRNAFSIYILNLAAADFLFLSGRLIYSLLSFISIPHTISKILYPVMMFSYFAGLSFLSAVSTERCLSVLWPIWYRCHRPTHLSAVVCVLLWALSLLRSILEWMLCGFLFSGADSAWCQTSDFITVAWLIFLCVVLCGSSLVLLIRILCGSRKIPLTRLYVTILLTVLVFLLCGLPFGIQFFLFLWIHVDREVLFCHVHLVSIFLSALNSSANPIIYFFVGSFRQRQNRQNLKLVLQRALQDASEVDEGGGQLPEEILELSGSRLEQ
MrgX1 PAM = positive allosteric modulators of MrgX1, primary screen, HEK293 cells, Fluo-4 calcium flux; 310,000 tested, 0.63% active; B-score at 10 µM; FDSS; hits give high values;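 active = plate-corrected calcium response at least 3 library SD above typical, normal starting fluorescence, not activating the receptor alone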;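 also: compound read alongside a low EC10 to EC30 dose of BAM8-22 agonist; peak minus trough fluorescence over baseline measured at the second addition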
RGS4 pot = RGS4 potentiators or activators, primary screen, cell-based, HEK293 M3R inducible RGS4, calcium flux. carbachol calcium flux Fluo4; hits give low values. B-score at 10 µM. 310,000 tested, 0.92% active;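 active = B-score of the integrated calcium signal more than 4 SD below the library mean, with starting fluorescence not abnormally high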;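 also: negative B-score means reduced calcium response which marks RGS4 activation or potentiation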
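Assay system: HEK293 FlpIn-TREx cells, stable M3R, doxycycline-inducible RGS4 / Probe or stimulus: carbachol, ECmax concentration / Times: overnight RGS4 induction, 30 min dye load 37 °C, 20 min compound RT / Signal: kinetic calcium fluorescence imaging with Fluo4-AM dye, 2 µM / Measure: Agonist-evoked peak-minus-minimum fluorescence over baseline, integrated ratio, B score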
MrgX1 agonist = agonists of human MrgX1 receptor, primary screen, HEK293 cells, Fluo-4 calcium flux; B-score at 10 µM; Fluo-4 calcium fluorescence, agonist mode; hits give high values; 310,000 tested, 0.44% active; Mas-related G-protein coupled receptor member X1 (Homo sapiens), Q96LB2;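 active = calcium response B-score plate-corrected fluorescence ratio at least 3 library SD, with starting fluorescence B-score inside 5 SD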
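Test system: HEK293 cells stably expressing human MrgX1 receptor; amount: 15,000 cells per well; doses: compound delivered in addition one of three; times: overnight plating before 1 h dye loading; detection: Fluo-4 NW calcium-flux fluorescence, kinetic read; read-out basis: B-scored fluorescence response ratio; controls: positive and negative controls per plate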
RGS4 inh = RGS4 inhibitors, primary screen, cell-based, HEK293 M3R inducible RGS4, calcium flux | Regulator of G-protein signaling 4 (Homo sapiens), P49798 | Fluo-4 calcium flux; hits give high values; triggered by carbachol at its EC20 | B-score at 10 µM | 310,000 tested, 0.45% active | AID 463165, 2010;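 active = B-score, a plate-corrected calcium signal, over three deviations above library mean, with baseline fluorescence within five deviations of library mean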;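 also: RGS4 expression induced by doxycycline in cells with stable M3 receptor; B-score is computed from the integrated fluorescence ratio over baseline after carbachol; higher B-score means a larger calcium signal and so more RGS4 inhibition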
Target sequence (P49798 whole entry, looked up): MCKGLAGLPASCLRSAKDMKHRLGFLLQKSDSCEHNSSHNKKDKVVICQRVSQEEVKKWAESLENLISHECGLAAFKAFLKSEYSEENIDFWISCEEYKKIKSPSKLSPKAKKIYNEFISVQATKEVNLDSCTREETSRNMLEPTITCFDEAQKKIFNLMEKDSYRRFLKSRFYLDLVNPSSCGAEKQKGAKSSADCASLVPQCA
MrgX1 PAM conf = MrgX1 positive allosteric modulators, duplicate retest, confirmation, HEK293 cells, Fluo-4 calcium flux. Fluo-4 calcium fluorescence, FDSS. 1,200 tested, 13% active. shares compounds with MrgX1 PAM. activation (ratio percentage), % at 10 µM;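 active = ratio at least 3 SD above the weak peptide control, stable starting fluorescence, no direct agonism earlier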;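 also: compound followed by low BAM8-22 agonist challenge near EC20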
HEK293 Ca flux = nonspecific calcium signal in parental HEK293, confirmation, counter-screen for MrgX1 antagonist project, parental HEK293 cells, Fluo-4 calcium flux | fluorescence ratio F(max-min)/F0 at 10 µM | Fluo-4 calcium fluorescence, FDSS | 4,000 tested, 2% active | AID 624111, 2012 | shares compounds with MrgX1 antagonist;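 active = duplicate-averaged calcium fluorescence ratio at least three times the standard deviation of buffer wells, a nonspecific response in parental cells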
HEK293 Ca counter = calcium response in parental HEK293 cells, primary screen, counter-screen for MrgX1 allosteric activator project, cell-based, Fluo-4 calcium flux, duplicate; shares compounds with MrgX1 antagonist; Fluo-4 fluorescence ratio; hits give high values; fluorescence ratio F(max-min)/F0 at 10 µM; 4,000 tested, 0.4% active;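 active = calcium fluorescence ratio, averaged over duplicates, at least 3 SD of the buffer-well ratio, meaning a nonspecific response in receptor-free cells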;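 also: untransfected parental HEK293 lacking MrgX1 used as counterscreen for MrgX1 allosteric activators; fluorescence change taken during the second addition on a kinetic imager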
HEK293 Ca cntr2 = calcium response in parental HEK293 cells, primary screen, counter-screen for MrgX1 agonist project, cell-based, Fluo-4 calcium flux, duplicate, agonist mode | 4,000 tested, 8.7% active | shares compounds with MrgX1 antagonist | fluorescence ratio F(max-min)/F0 at 10 µM | Fluo-4 calcium fluorescence (FDSS); hits give high values | AID 624115, 2012;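 active = calcium fluorescence ratio at least three times the spread of buffer wells, meaning a non-specific response in parental cells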
* = called active by the depositor; i = inactive; nt = not tested or not shown.

SMILES	MrgX1 antagonist	MrgX1 PAM	RGS4 pot	MrgX1 agonist	RGS4 inh	MrgX1 PAM conf	HEK293 Ca flux	HEK293 Ca counter	HEK293 Ca cntr2
Cc1cccc(CCNC(=O)C2CCN(S(=O)(=O)c3ccccc3)CC2)c1	i	11*	i	i	i	i	i	i	i
O=C(c1cc2ccccc2oc1=O)N(Cc1ccccc1F)C1CCS(=O)(=O)C1 (stereo not given)	i	i	i	i	i	nt	nt	nt	nt
O=C(CN1C(=O)NC2(CCCC2)C1=O)Nc1ccccc1	i	i	i	i	i	nt	nt	nt	nt
Cc1ccsc1/C=C(\C#N)C(=O)NCCCN1CCOCC1	i	24*	i	i	i	i	i	i	i
COc1cccc(C(=O)COc2cccc(NC(=O)c3ccco3)c2)c1	i	6.6*	i	i	i	i	i	i	i
CC1CC(C)CN(C(=O)c2cc(-c3ccncc3)nc3ccccc23)C1 (stereo not given)	i	i	i	i	i	nt	nt	nt	nt
Clc1ccsc1-c1ccc2ccccc2n1	i	i	i	i	i	nt	nt	nt	nt
CCOc1ccc(/C=C2\SC(=S)N(NS(=O)(=O)c3ccccc3)C2=O)cc1OC	i	i	i	i	i	nt	nt	nt	nt
Cc1ccc(-c2cc3onc(-c4ccccc4)c3c(=O)n2C)cc1	i	21*	nt	i	nt	i	i	i	i
COCCN1CCN(Cc2nc(C3(c4ccc(C)cc4)CCCC3)no2)CC1	i	9*	i	i	i	i	i	i	i
COc1ccc(-c2cc(-c3ccccc3)c(C#N)c(SCC(=O)O)n2)cc1	i	i	i	i	i	nt	nt	nt	nt
CC(=O)N1CCOc2ccc(S(=O)(=O)N3CCC(C(=O)Nc4cc(C)ccc4C)CC3)cc21	i	i	i	i	i	nt	nt	nt	nt
CC(C)CC(=O)NC1(C(F)(F)F)C(=O)Nc2c1c(=O)[nH]c(=O)n2Cc1ccco1 (stereo not given)	i	i	i	i	i	nt	nt	nt	nt
CC(=O)N1CCc2cc(Br)cc(S(=O)(=O)NCCN3CCCCC3C)c21 (stereo not given)	i	9.1*	i	i	i	i	i	i	i
CCn1ncc(Br)c1C(=O)Nc1ccc(C(C)C)cc1	i	i	i	i	i	nt	nt	nt	nt
CCN(CC)CCNC(=O)c1cn(CC)c2cc(N3CCN(C)CC3)c(F)cc2c1=O	i	i	i	i	i	nt	nt	nt	nt
COc1ccc(C(C)=O)cc1Cn1cnc2c(cnn2C)c1=O	i	11*	i	i	i	i	i	i	i
COc1ccc2c(c1)cc(C)c1nnc(SCC(=O)N(C)c3nc(-c4ccccc4)cs3)n12	i	20*	i	i	i	i	i	i	i
O=C(Nc1nnc(-c2ccco2)o1)c1cccc(Cl)c1	i	7.5*	i	i	i	i	i	i	i
CC1=C(C(=O)Nc2ccc(Cl)cc2)C2(CCCCC2)C(C(N)=O)C(=S)N1 (stereo not given)	i	12*	i	i	i	i	i	i	i
CCOc1ccc(NC(=O)c2sc3nc(C)nc(N4CCOCC4)c3c2C)cc1	i	i	i	i	i	nt	nt	nt	nt
CCN(CC(=O)Nc1ccc(NC(C)=O)cc1)c1ccc(C(F)(F)F)cn1	i	9.6*	i	i	i	i	i	i	i
CN(C)c1nc(N)nc(N(c2ccccc2)c2ccccc2)n1	i	7.4*	i	i	i	i	i	i	i
COc1cc(NC(=O)c2oc3ccccc3c2C)ccc1NC(=O)c1ccco1	i	i	i	i	i	nt	nt	nt	nt
CC1(C)c2ccccc2N(CC(N)=O)C12C=Cc1ccccc1O2 (stereo not given)	i	6.8*	i	i	i	i	i	i	i
SMILES	MrgX1 antagonist	MrgX1 PAM	RGS4 pot	MrgX1 agonist	RGS4 inh	MrgX1 PAM conf	HEK293 Ca flux	HEK293 Ca counter	HEK293 Ca cntr2
O=C(CCN1C(=O)C2C3CC(C(Br)C3Br)C2C1=O)OCC(=O)c1cccc([N+](=O)[O-])c1 (stereo not given)	i	i	i	i	i	nt	nt	nt	nt
Cc1ccn2c(NC3CCCC3)c(-c3ccncc3)nc2c1	i	7.3*	i	i	i	14%*	i	i	i
O=C(Nc1ccc2c(c1)OCO2)c1ccc(Br)c(S(=O)(=O)N2CCCC2)c1	i	14*	i	i	i	i	i	i	i
Cc1c(Cl)c([N+](=O)[O-])nn1CCCC(=O)Nc1c(Cl)cccc1Cl	i	i	i	i	i	nt	nt	nt	nt
O=C1/C(=C/c2cccs2)SC(=S)N1CC(=O)N1CCCCC1CCO (stereo not given)	i	i	i	i	i	nt	nt	nt	nt
O=C(CCc1nnc(Cc2c[nH]c3ccccc23)o1)NC1CCCC1	i	16*	i	i	i	i	i	i	i
CSc1nc2ccc(S(=O)(=O)N(C)C)cc2s1	i	i	i	i	i	nt	nt	nt	nt
COc1ccccc1C(=O)NCCCNC(=O)c1cccnc1	i	i	i	i	i	nt	nt	nt	nt
CC(Oc1ccc(Cl)cc1Cl)c1ccn[nH]1 (stereo not given)	i	i	i	i	i	nt	nt	nt	nt
CCN(CC(=O)NCc1ccc(Cl)cc1)C(=O)CN1C(=O)NC(CC)(c2ccccc2)C1=O (stereo not given)	i	i	i	i	i	nt	nt	nt	nt
Cc1sc2ncnc(N3CCC(C)CC3)c2c1C	i	18*	i	i	i	4.3%*	i	i	i
COc1cccc(OC)c1C(=O)Nc1cccc(-c2nc3ccccc3[nH]2)c1	i	7.1*	i	i	i	i	i	i	i
CC(OC(=O)c1cc(S(=O)(=O)N(C)C)ccc1N1CCCC1)C(=O)NCc1ccccc1 (stereo not given)	i	i	i	i	i	nt	nt	nt	nt
O=C(COc1ccccc1)N1CCN=C1SCc1ccc(F)cc1	i	8.6*	i	i	i	i	i	i	i
